# Experiments:
# Assay type in all cases: functional
# Bacillus subtilis [1] = assay: Antimicrobial activity against Bacillus subtilis NCIM 2063 after 24 hrs by microdilution susceptibility method; conditions: NCIM 2063, 24 h
# In short: (§1)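 Broth microdilution MIC with NCIM strains. Compounds and the references (chloramphenicol, antibacterial; ketoconazole, antifungal) were dissolved in DMSO at 800 and diluted two-fold from 400 down to 6.25. Wells were inoculated with the microbial suspension and incubated at 36 °C, 24 h for bacteria and 48 h for fungi. MIC was the lowest concentration with no visible growth.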
# [2] = Antioxidant activity assessed as nitric oxide scavenging activity at 100 uM after 120 min by Griess assay
# In short: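 Sodium nitroprusside (5 mM) in phosphate buffer pH 7.4 was incubated with test compound dissolved in dioxane/methanol at 25 °C for 120 min. A solvent-only control was run in parallel. Aliquots were mixed 1:1 with Griess reagent (1% sulfanilamide, 0.1% N-naphthylethylenediamine dihydrochloride, 2% o-phosphoric acid in water).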
# Fusarium solani [3] = assay: Antimicrobial activity against Fusarium solani NCIM 1330 after 48 hrs by microdilution susceptibility method; conditions: NCIM 1330, 48 h; in short: as §1
# Proteus vulgaris [4] = assay: Antimicrobial activity against Proteus vulgaris NCIM 2027 after 24 hrs by microdilution susceptibility method; conditions: NCIM 2027, 24 h
# Staphylococcus aureus [5] = assay: Antimicrobial activity against Staphylococcus aureus NCIM 5021 at 100 ug/disk after 24 hrs by agar disc-diffusion method; conditions: NCIM 5021, 24 h, read-out: DIZ
# In short: (§2)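 Agar disc diffusion with NCIM strains. Sterile 6 mm filter-paper discs were moistened with compound in DMSO at 100 or 200 per disc and placed on agar plates pre-inoculated with each organism. Plates were incubated at 37 °C. Growth-inhibition zone diameter was read at 24 h for bacteria and 48 h for fungi.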
# Proteus vulgaris [6] = assay: Antimicrobial activity against Proteus vulgaris NCIM 2027 at 200 ug/disk after 24 hrs by agar disc-diffusion method; conditions: NCIM 2027, 24 h, read-out: DIZ
# Proteus vulgaris [7] = assay: Antimicrobial activity against Proteus vulgaris NCIM 2027 at 100 ug/disk after 24 hrs by agar disc-diffusion method; conditions: NCIM 2027, 24 h, read-out: DIZ
# Klebsiella pneumoniae [8] = assay: Antimicrobial activity against Klebsiella pneumoniae NCIM 2957 at 100 ug/disk after 24 hrs by agar disc-diffusion method; conditions: NCIM 2957, 24 h, read-out: DIZ; in short: as §2
# Klebsiella pneumoniae [9] = assay: Antimicrobial activity against Klebsiella pneumoniae NCIM 2957 after 24 hrs by microdilution susceptibility method; conditions: NCIM 2957, 24 h; in short: as §1
# Curvularia lunata [10] = assay: Antimicrobial activity against Curvularia lunata NCIM 716 at 100 ug/disk after 48 hrs by agar disc-diffusion method; conditions: NCIM 716, 48 h, read-out: DIZ; in short: as §2
# Staphylococcus aureus [11] = assay: Antimicrobial activity against Staphylococcus aureus NCIM 5021 at 200 ug/disk after 24 hrs by agar disc-diffusion method; conditions: NCIM 5021, 24 h, read-out: DIZ; in short: as §2
# Staphylococcus aureus [12] = assay: Antimicrobial activity against Staphylococcus aureus NCIM 5021 after 24 hrs by microdilution susceptibility method; conditions: NCIM 5021, 24 h; in short: as §1
# Fusarium solani [13] = assay: Antimicrobial activity against Fusarium solani NCIM 1330 at 100 ug/disk after 48 hrs by agar disc-diffusion method; conditions: NCIM 1330, 48 h, read-out: DIZ; in short: as §2
# Curvularia lunata [14] = assay: Antimicrobial activity against Curvularia lunata NCIM 716 after 48 hrs by microdilution susceptibility method; conditions: NCIM 716, 48 h; in short: as §1
# Fusarium solani [15] = assay: Antimicrobial activity against Fusarium solani NCIM 1330 at 200 ug/disk after 48 hrs by agar disc-diffusion method; conditions: NCIM 1330, 48 h, read-out: DIZ; in short: as §2
# Aspergillus niger [16] = assay: Antimicrobial activity against Aspergillus niger NCIM 596 after 48 hrs by microdilution susceptibility method; conditions: NCIM 596, 48 h; in short: as §1
# Bacillus subtilis [17] = assay: Antimicrobial activity against Bacillus subtilis NCIM 2063 at 200 ug/disk after 24 hrs by agar disc-diffusion method; conditions: NCIM 2063, 24 h, read-out: DIZ; in short: as §2
# [18] = tested on: Radical scavenging activity; assay: Antioxidant activity assessed as DPPH free radical scavenging activity at 100 uM after 20 mins
# In short: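 Compound solutions were added to DPPH in dioxane/ethanol and kept at ambient temperature for 20 min, then absorbance was read at 517 nm. Percent inhibition = (A_control − A_sample)/A_control × 100, […].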
# Klebsiella pneumoniae [19] = assay: Antimicrobial activity against Klebsiella pneumoniae NCIM 2957 at 200 ug/disk after 24 hrs by agar disc-diffusion method; conditions: NCIM 2957, 24 h, read-out: DIZ; in short: as §2
# Aspergillus niger [20] = assay: Antimicrobial activity against Aspergillus niger NCIM 596 at 200 ug/disk after 48 hrs by agar disc-diffusion method; conditions: NCIM 596, 48 h, read-out: DIZ; in short: as §2
# Curvularia lunata [21] = assay: Antimicrobial activity against Curvularia lunata NCIM 716 at 200 ug/disk after 48 hrs by agar disc-diffusion method; conditions: NCIM 716, 48 h, read-out: DIZ; in short: as §2
# Aspergillus niger [22] = assay: Antimicrobial activity against Aspergillus niger NCIM 596 at 100 ug/disk after 48 hrs by agar disc-diffusion method; conditions: NCIM 596, 48 h, read-out: DIZ; in short: as §2
# Bacillus subtilis [23] = assay: Antimicrobial activity against Bacillus subtilis NCIM 2063 at 100 ug/disk after 24 hrs by agar disc-diffusion method; conditions: NCIM 2063, 24 h, read-out: DIZ; in short: as §2
MIC (Bacillus subtilis [1]),MIC (Fusarium solani [3]),MIC (Proteus vulgaris [4]),MIC (Klebsiella pneumoniae [9]),MIC (Staphylococcus aureus [12]),MIC (Curvularia lunata [14]),MIC (Aspergillus niger [16]),Compound,Activity [2],zone of inhibition at 100 µg/disc (Staphylococcus aureus [5]),zone of inhibition at 200 µg/disc (Proteus vulgaris [6]),zone of inhibition at 100 µg/disc (Proteus vulgaris [7]),zone of inhibition at 100 µg/disc (Klebsiella pneumoniae [8]),zone of inhibition at 100 µg/disc (Curvularia lunata [10]),zone of inhibition at 200 µg/disc (Staphylococcus aureus [11]),zone of inhibition at 100 µg/disc (Fusarium solani [13]),zone of inhibition at 200 µg/disc (Fusarium solani [15]),zone of inhibition at 200 µg/disc (Bacillus subtilis [17]),Activity [18],zone of inhibition at 200 µg/disc (Klebsiella pneumoniae [19]),zone of inhibition at 200 µg/disc (Aspergillus niger [20]),further results
100 µg/mL,200 µg/mL,200 µg/mL,200 µg/mL,100 µg/mL,100 µg/mL,200 µg/mL,O=S(=O)(Cc1nnc(-c2ccc(Cl)cc2)s1)Nc1ccc(Cl)cc1,35.7%,25 mm,20 mm,18 mm,19 mm,25 mm,27 mm,27 mm,30 mm,26 mm,34.6%,22 mm,23 mm,zone of inhibition at 200 µg/disc (Curvularia lunata [21]): 27 mm; zone of inhibition at 100 µg/disc (Aspergillus niger [22]): 20 mm; zone of inhibition at 100 µg/disc (Bacillus subtilis [23]): 23 mm
25 µg/mL,100 µg/mL,100 µg/mL,50 µg/mL,50 µg/mL,100 µg/mL,50 µg/mL,O=S(=O)(Cc1nnc(CS(=O)(=O)c2ccccc2)s1)Nc1ccccc1,22.6%,27 mm,26 mm,23 mm,27 mm,30 mm,30 mm,31 mm,33 mm,31 mm,23.8%,29 mm,30 mm,zone of inhibition at 200 µg/disc (Curvularia lunata [21]): 32 mm; zone of inhibition at 100 µg/disc (Aspergillus niger [22]): 29 mm; zone of inhibition at 100 µg/disc (Bacillus subtilis [23]): 29 mm
50 µg/mL,50 µg/mL,100 µg/mL,100 µg/mL,50 µg/mL,100 µg/mL,100 µg/mL,Cc1ccc(NS(=O)(=O)Cc2nnc(CS(=O)(=O)c3ccc(C)cc3)s2)cc1,20.3%,25 mm,26 mm,24 mm,25 mm,25 mm,28 mm,27 mm,35 mm,29 mm,21.7%,27 mm,26 mm,zone of inhibition at 200 µg/disc (Curvularia lunata [21]): 33 mm; zone of inhibition at 100 µg/disc (Aspergillus niger [22]): 22 mm; zone of inhibition at 100 µg/disc (Bacillus subtilis [23]): 27 mm

# From ChEMBL document CHEMBL1240473, “Synthesis and bioassay of aminosulfonyl-1,3,4-oxadiazoles and their interconversion to 1,3,4-thiadiazoles” (2010)
